This is a sample that favours compounds with a hit; in the whole collection about 6.1% have one here.
Yeast life ext = yeast lifespan extension. S. cerevisiae growth with nicotinamide, OD615; deaD strain in restrictive glucose medium. 130,000 tested, 0.68% active. inhibition of the nicotinamide effect, % at 10 µM. AID 775;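 active = inhibition above a set limit, placed 3 SD over the median of all compounds, cut at about 26% in these data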;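 also: 0% = nicotinamide-treated wells and 100% = cells grown without nicotinamide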
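Test system: DeaD-strain S. cerevisiae / Buffer or medium: restrictive glucose medium / Also added: nicotinamide 1.5 mM / Doses: one concentration, 10 µM, DMSO 0.25% / Schedule: 48 h at 30 °C / Signal: OD615 measurement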
BB579 growth dn = yeast BB579 growth reduction in restrictive medium; S. cerevisiae BB579 growth, OD615, 48 h; 140,000 tested, 0.51% active; inhibition, % at 10 µM;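 active = inhibition above a set limit, 3 SD over the mean compound inhibition, cut at about 44% in these data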
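Test system: Saccharomyces cerevisiae DeaD strain BB579, replicative lifespan model yeast | Buffer or medium: Restrictive CSMM-D medium | Doses: One dose, 10 µM compound with 0.25% DMSO | Incubation: 48 h exposure, 30 °C | Detection: Culture absorbance at 615 nm | Control set: Amphotericin B at 10 µg/mL as positive control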
Measles CPE = protection of cells from measles virus; Measles virus-infected cells, CPE protection, absorbance; protection (pct of control), % at 4 µM; 140,000 tested, 1.5% active; AID 841; in the data active = protection mostly above about 24%, no sharp cut-off; inactive = mostly below about 26%
WT yeast gro inh = growth inhibition of WT yeast, mitochondrial fusion screen; mitochondrial fusion phenotypic screen, WT strain; inhibition, % at 10 µM; 190,000 tested, 2.1% active; AID 1362; in the data active = inhibition above about 58%; tested in S. cerevisiae
RAM inhibit = yeast RAM network inhibition | S. cerevisiae dse1pr::URA3 reporter, 5-FOA growth OD615, 2 d; analog-sensitive cbk1-as2 kinase mutant strain | AID 868 | inhibition, % at 50 µM | 190,000 tested, 1.8% active;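 active = inhibition above a set limit, 3 SD over mean compound inhibition, cut at about 8.4% in these data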;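 also: 0% = DMSO-only wells with no growth and 100% = 10 µM 1-NA-PP1 full growth; inhibition rescues growth on 5-FOA so higher OD means more RAM inhibition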
DAT uptake mod = modulates human dopamine transporter uptake under cocaine | 110,000 tested, 1.3% active | LLC-PK1 hDAT cells, [14C]-dopamine uptake with cocaine IC80; actives deviate in either direction | B-score at 10 µM;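 active = Z score or B-score, a plate-position-corrected score, falls beyond the plate's 99.7% confidence bounds, in either direction; inactive = both scores lie inside the 99.7% bounds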;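 also: scored against the spread of the other compound wells on the same plate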
Target sequence (Q01959 whole entry, looked up): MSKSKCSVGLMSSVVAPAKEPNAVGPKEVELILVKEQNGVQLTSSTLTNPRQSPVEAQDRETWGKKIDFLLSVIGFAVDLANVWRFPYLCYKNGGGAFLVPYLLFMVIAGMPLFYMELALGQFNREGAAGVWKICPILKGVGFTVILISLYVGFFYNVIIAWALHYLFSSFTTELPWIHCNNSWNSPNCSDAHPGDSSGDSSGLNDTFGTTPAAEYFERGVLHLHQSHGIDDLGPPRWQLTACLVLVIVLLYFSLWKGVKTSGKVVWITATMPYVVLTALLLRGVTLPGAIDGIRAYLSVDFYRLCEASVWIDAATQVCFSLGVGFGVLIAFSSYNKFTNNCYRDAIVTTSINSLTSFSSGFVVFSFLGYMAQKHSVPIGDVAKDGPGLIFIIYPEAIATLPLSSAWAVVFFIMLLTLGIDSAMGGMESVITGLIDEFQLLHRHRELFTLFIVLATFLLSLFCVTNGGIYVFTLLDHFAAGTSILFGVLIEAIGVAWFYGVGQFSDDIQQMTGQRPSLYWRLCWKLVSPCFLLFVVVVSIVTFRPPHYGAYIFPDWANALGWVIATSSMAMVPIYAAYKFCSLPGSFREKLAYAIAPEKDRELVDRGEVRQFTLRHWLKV
* = called active by the depositor; · = no result shown.

SMILES	Yeast life ext	BB579 growth dn	Measles CPE	WT yeast gro inh	RAM inhibit	DAT uptake mod
Cc1ccc2nsnc2c1S(=O)(=O)N(Cc1cc2cccc(C)c2[nH]c1=O)CC1CCCO1 (stereo not given)	-13.7	-26.1	6.2	10.3	3.5	-0.573
COC(=O)CSc1ncnc2c1cnn2Cc1ccccc1	-22.3	-19.5	8.2	-8.0	0.0	-1.22
O=C(O)c1ccccc1C(=O)Nc1ccc(S(=O)(=O)NC2CCCCC2)cc1	3.5	-45.8	3.2	-10.2	0.6	·
COc1ccc(/C=N/Nc2nc(-c3ccc(Cl)cc3)cc(C(F)(F)F)n2)cc1OC	-6.9	-41.0	6.8	63.5*	1.1	·
COC(=O)c1ccccc1NC(=O)N1c2ccccc2Sc2ccccc21	-1.9	-23.8	6.9	39.1	3.6	·
O=C(Nc1ccc(Cl)cc1)NC1CCCC1Cc1ccco1 (stereo not given)	-23.9	-11.1	35.8	-52.6	8.8*	-5.66*
O=C(Nc1nc(-c2cc(Cl)sc2Cl)cs1)c1ccccc1	-8.1	-46.5	21.9	67.5*	8.4	-1.53
CSc1ccc(S(=O)(=O)NCc2ccccc2Cl)cc1	2.8	-36.4	3.9	13.6	0.6	-0.859
CCCNC(=O)C1CC(=O)N(c2ccc(OCC)cc2)C1 (stereo not given)	·	·	·	11.9	0.4	·
CCCCCCn1cnc2c(c1=O)c1nc3ccccc3nc1n2Cc1cccs1	-1.5	-29.4	7.8	-4.3	5.7	-0.167
CN(CCCC(=O)NCc1ccco1)S(=O)(=O)c1ccccc1	-3.4	-28.0	5.0	60.4*	-0.1	-0.0305
O=C(NNC(=O)C1COc2ccccc2O1)c1cccc([N+](=O)[O-])c1 (stereo not given)	·	·	·	-4.1	-0.2	·
CCn1c2ccccc2c2cc(NC(=O)CSc3nnc(-c4ccccc4OC)n3N)ccc21	-13.8	-52.2	2.2	-9.5	1.6	2.78*
CC1CC(C)(C)NC(=S)N1CCCC(=O)Nc1ccc(F)c(F)c1 (stereo not given)	·	·	·	4.7	0.6	·
CC(C)CC(=O)N1CCN(C(=O)CCC2CCCC2)CC1	1.2	-73.5	9.5	-1.4	-0.6	0.325
Cc1ccccc1S(=O)(=O)Cc1ccc(C(=O)NCc2cccs2)o1	-5.2	-29.9	0.6	7.8	1.2	-8.35*
CCOC(=O)N/N=C/c1ccc(OCCSc2ccc(Cl)cc2)c(OC)c1	9.7	-20.2	20.7	-0.3	9.9*	·
C=C(C)CC(NCCc1ccccc1)c1ccco1 (stereo not given)	·	·	·	-7.8	2.6	·
COc1cc(/C=N/n2cnnc2)ccc1OCc1ccccc1	-12.8	0.6	39.6	64.2*	0.0	-0.293
CC(=C/C(=O)O)/C=C/c1ccco1	28.3*	-23.9	6.5	-1.5	-0.7	·
CC(C)Oc1ccc(/C=N/NC(=O)C(CSCc2ccccc2)NC(=O)c2ccc([N+](=O)[O-])cc2)cc1 (stereo not given)	·	-35.3	12.7	-2.2	2.6	-6.05*
Cc1ccccc1CN1CCc2c(OCC(=O)N3CCCc4ccccc43)cccc2C1=O	0.8	-34.5	12.3	61.7*	6.0	·
CCSc1nnc(NS(=O)(=O)c2ccc(C)cc2)s1	12.1	-16.6	11.7	-18.4	0.1	·
O=C(Nc1nc(-c2cccs2)c(C(=O)C(F)(F)F)s1)c1ccccc1	0.6	-3.2	8.1	60.0*	2.0	·
CCCCn1c(N)c(S(=O)(=O)c2ccc(C)cc2)c2nc3ccccc3nc21	3.0	-20.6	8.8	-10.4	9.5*	·
SMILES	Yeast life ext	BB579 growth dn	Measles CPE	WT yeast gro inh	RAM inhibit	DAT uptake mod
Cc1cc(N2CCOCC2)n2nc(C)c(-c3ccccc3)c2n1	-13.6	1.1	1.9	4.0	0.5	0.245
CCOc1ccccc1NC(=S)NCC1CCCO1 (stereo not given)	-1.6	-2.4	5.0	2.2	0.5	·
CC(C)c1cn(C2OC(COC(=O)c3ccccc3)C(OC(=O)c3ccccc3)C2OC(=O)c2ccccc2)c(=O)[nH]c1=O (stereo not given)	·	·	·	·	·	0.0824
CCCc1nc2sc3c(c2c(=O)n1NC(=O)c1ccco1)CC(C)(C)OC3	4.4	-9.5	10.4	-12.2	0.7	·
Cc1cc(C)nc(N/N=C/C2=C(N3CCOCC3)C(=C\c3ccc(Cl)cc3)/CC2)n1	-2.5	51.7*	8.9	13.8	1.2	·
O=C(Nc1nccs1)c1cc2c(s1)CCCCC2	-19.2	-39.6	4.4	55.1	-0.7	4.31*
Cc1cccc(NC(=O)CCOc2ccccc2)c1	-19.9	-33.9	12.5	3.0	2.5	-1.91*
